For this assay, the target named is Neuronal acetylcholine receptor subunit alpha-7 (Rattus norvegicus, UniProt Q05941). The assay is described as follows: Inhibition of biotinylated alpha-bungarotoxin binding to alpha7 nAChR in rat PC12 cells by FACS analysis. Format: cell-based, PC-12. An outline of the steps:
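Rat PC12 cells in binding buffer (PBS, 1.0% FBS, 0.02% sodium azide), 0.1% DMSO; biotinylated α-bungarotoxin 10 nM final, 1 h at room temperature; nonspecific binding defined with 1.5 μM unlabeled toxin. After washing, phycoerythrin-streptavidin 1.0 μg/mL final, 15 min in the dark; read by FACS. Screened at 10 and 1 μM, then eight-point 3-fold dilution IC50; mean of two or more experiments.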
On the technique in general: Flow cytometry measures light scatter and fluorescence of single cells or particles in a stream.
Sequence of Neuronal acetylcholine receptor subunit alpha-7 (Q05941 whole entry): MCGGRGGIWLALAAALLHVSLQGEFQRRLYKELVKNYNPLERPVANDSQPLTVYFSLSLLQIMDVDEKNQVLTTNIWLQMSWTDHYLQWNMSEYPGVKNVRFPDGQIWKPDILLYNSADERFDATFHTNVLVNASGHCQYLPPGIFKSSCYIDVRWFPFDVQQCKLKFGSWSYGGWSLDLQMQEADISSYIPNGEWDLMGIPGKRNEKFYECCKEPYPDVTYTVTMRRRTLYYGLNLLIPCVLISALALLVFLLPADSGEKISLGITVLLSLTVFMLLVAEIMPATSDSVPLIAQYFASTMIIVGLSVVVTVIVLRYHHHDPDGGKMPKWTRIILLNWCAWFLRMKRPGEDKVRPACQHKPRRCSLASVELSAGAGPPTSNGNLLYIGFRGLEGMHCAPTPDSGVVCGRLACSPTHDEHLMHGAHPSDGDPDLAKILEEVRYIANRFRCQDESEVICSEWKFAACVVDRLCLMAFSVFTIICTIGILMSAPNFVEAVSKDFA
Broadly, the IC50 is the midpoint of a concentration-inhibition curve. A low value points to greater potency in that assay. `COc1cccc(NC(=O)N2CCNCC2COc2cccnc2)c1` (racemic): the IC50 came to 340 nM.
With `O=C(c1ccccc1)N1CCNCC1COc1cccnc1` (racemic), the half-inhibitory concentration (IC50) came out at 1080 nM.
Regarding `O=C(c1ccc(Cl)cc1)N1CCNCC1COc1cccnc1` (racemic), the IC50 is 6100 nM.
`c1cncc(OCC2CNCCN2c2nc3ncccc3o2)c1` (racemic) returned a half-maximal inhibitory concentration (IC50) of 4 nM.
For `COc1ccccc1NC(=O)N1CCNCC1COc1cccnc1` (racemic) the value was 850 nM.
Compound `O=C(Cc1ccc(Cl)cc1)N1CCNCC1COc1cccnc1` (racemic) returned an IC50 of 110 nM.
Turning to `c1cncc(OCC2CNCCN2c2nc3ccccc3s2)c1` (racemic), the IC50 is 490 nM.
For `O=C(Nc1ccc(-c2ccccc2)cc1)N1CCNCC1COc1cccnc1` (racemic) the value was 13 nM.
In turn, `COc1ccc2sc(N3CCNCC3COc3cccnc3)nc2c1` (racemic) yielded a half-inhibitory concentration (IC50) of 107 nM.
On to `Clc1ccc2nc(N3CCNCC3COc3cccnc3)sc2c1` (racemic), for which the IC50 came to 153 nM.
In turn, `Clc1cnc2nc(N3CCNCC3COc3cccnc3)sc2c1` (racemic) gave a half-inhibitory concentration (IC50) of 4 nM.
With `O=C(COc1ccccc1)N1CCNCC1COc1cccnc1` (racemic), the 50% inhibitory concentration (IC50) stood at 2340 nM.
`Cc1ccc(NC(=O)N2CCNCC2COc2cccnc2)cc1` (racemic) came in with an IC50 of 74 nM.
The compound `O=C(Cc1ccccc1)N1CCNCC1COc1cccnc1` (racemic) displayed an IC50 of 560 nM.
Compound `O=C(Oc1ccc(Cl)cc1)N1CCNCC1COc1cccnc1` (racemic) showed an IC50 of 9.5 nM.
The compound `c1cncc(OC[C@@H]2CNCCN2c2nc3ncccc3o2)c1` registered an IC50 of 1580 nM.
The same measure for `O=C(Nc1ccc(Cl)c(Cl)c1)N1CCNCC1COc1cccnc1` (racemic): 40 nM.
For `FC(F)(F)c1ccc2nc(N3CCNCC3COc3cccnc3)sc2c1` (racemic), the IC50 was found to be 338 nM.
With `O=C(Nc1cccc(Cl)c1)N1CCNCC1COc1cccnc1` (racemic), the IC50 is 210 nM.
Turning to `Fc1ccc2nc(N3CCNCC3COc3cccnc3)sc2c1` (racemic), the half-maximal inhibitory concentration (IC50) was 132 nM.
In turn, `COc1ccc2nc(N3CCNCC3COc3cccnc3)oc2c1` (racemic) returned an IC50 of 22 nM.
`O=C(Oc1ccccc1)N1CCNCC1COc1cccnc1` (racemic) registered an IC50 of 37 nM.
In turn, `FC(F)(F)Oc1ccc2nc(N3CCNCC3COc3cccnc3)sc2c1` (racemic) displayed a concentration for half-maximal inhibition (IC50) of 270 nM.
The same measure for `CC(C)c1ccc(NC(=O)N2CCNCC2COc2cccnc2)cc1` (racemic): 280 nM.
For `Brc1ccc2oc(N3CCNC[C@H]3COc3cccnc3)nc2c1`, the IC50 was 3200 nM.
In turn, `O=C(Nc1ccc2c(c1)CCO2)N1CCNCC1COc1cccnc1` (racemic) displayed an IC50 of 630 nM.
For `O=C(Nc1ccc(Br)cc1)N1CCNCC1COc1cccnc1` (racemic) the value was 50 nM.
`O=C(Nc1ccc(Cl)cc1)N1CCNCC1COc1cccnc1` (racemic) showed a half-inhibitory concentration (IC50) of 70 nM.
For `Cc1ccc2nc(N3CCNCC3COc3cccnc3)sc2c1` (racemic) the value was 85 nM; for `COc1ccc2nc(N3CCNCC3COc3cccnc3)sc2c1` (racemic), 79 nM.
`Brc1ccc2oc(N3CCNCC3COc3cccnc3)nc2c1` (racemic): the IC50 was found to be 75 nM.
The same measure for `COc1ccc(NC(=O)N2CCNCC2COc2cccnc2)c(OC)c1` (racemic): 80 nM; for `COc1ccc2oc(N3CCNCC3COc3cccnc3)nc2c1` (racemic): 71 nM.
In the case of `COc1ccc2nc(N3CCNC[C@H]3COc3cccnc3)sc2c1`, the IC50 was found to be 5100 nM.
`O=C(Nc1ccc(C(F)(F)F)cc1)N1CCNCC1COc1cccnc1` (racemic): the IC50 stood at 220 nM.
`O=C(Nc1ccc(OC(F)(F)F)cc1)N1CCNCC1COc1cccnc1` (racemic): the IC50 was determined as 152 nM.
The same measure for `c1cncc(OCC2CNCCN2c2nc3ncccc3s2)c1` (racemic): 32 nM.
`O=C(Nc1ccccc1)N1CCNCC1COc1cccnc1` (racemic) yielded a concentration for half-maximal inhibition (IC50) of 680 nM.
